Bioassay records deposited in PubChem by several laboratories.
Only a selection was taken, and hits are over-represented in it overall.
DTT redox prof = compounds producing H2O2 with reducing agent – biochemical, NIH compound library profiling, artefact control for MLSCN library redox annotation, primary screen; DTT-dependent redox cycling H2O2, phenol red/HRP absorbance; 100% = 100 µM peroxide control, 0% = buffer; activation, % at 10 µM; 0.03% of 200,000 active; AID 878, 2007;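 active = activation of at least 50% relative to the plate's high and low controls in the primary single-dose screen; inactive = activation below 50%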;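 note: compound incubated with DTT at 0.8 mM final as the reducing agent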
G6PDH CS = L. mesenteroides G6PDH inhibitors, counter-screen for G6PDH-coupled screening assays, biochemical, Leuconostoc mesenteroides enzyme; glucose-6-phosphate dehydrogenase [Leuconostoc mesenteroides]; Purified L. mesenteroides G6PDH, diaphorase/resazurin coupled fluorescence, 45 min; inhibition, % at 5 µM; 0.12% of 200,000 active
Diaphorase act = compounds boosting diaphorase resazurin reduction – biochemical, uHTS, resorufin fluorescence, counter-screen for diaphorase-coupled primary assays, primary screen. Diaphorase/resazurin coupled assay, 16 min; stronger effect = higher value; 1 = vehicle wells, 0 = NADH-free wells. activation factor at 20 µM. 0.005% of 190,000 active. AID 1229, 2008;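 active = diaphorase activity raised at least twofold by the compound at 20 µM; inactive = activation factor below 2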
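test system = bacterial diaphorase enzyme (C. kluyveri) | quantity = enzyme 0.07 U/mL final | reagent = NADH substrate 0.114 mM plus resazurin dye 0.1 mM, final | incubation = 16 min enzyme reaction, ambient temperature | buffer or medium = HEPES pH 7.4 buffer with MgCl2 and Tween 20 | signal = fluorescence of resorufin, 544 nm excitation, 590 nm emission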
Lmaj promast = Leishmania major promastigote growth inhibition, primary screen. Leishmania major promastigotes, resazurin fluorescence viability. inhibition, % at 10 µM. 9% of 200,000 active. AID 1063, 2008;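 note: promastigotes grown with compound for 44 hours at 28 °C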
PfG6PD inh = PfG6PD enzyme inhibitors, primary screen, biochemical, fluorescence intensity, uHTS; 0.78% of 350,000 active; inhibition, % at 20 µM; PfGluPho enzyme, NADPH resazurin-diaphorase fluorescence; AID 504690, 2011; glucose-6-phosphate dehydrogenase-6-phosphogluconolactonase (Plasmodium falciparum 3D7);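 active = inhibition reaching at least a set limit at 20 µM in the primary screen, cut at about 59% in these data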;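 note: 0% = DMSO wells with substrate and 100% = DMSO wells lacking glucose-6-phosphate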
Diaphorase inh = diaphorase inhibitors and chemical oxidizers, primary screen, counter-screen for diaphorase-coupled primary assays, biochemical, uHTS, resorufin fluorescence | inhibition, % at 20 µM | diaphorase resazurin-to-resorufin fluorescence, NADH, 16 min; bacterial (C. kluyveri) enzyme, not human | 0.69% of 190,000 active | AID 1217, 2008;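 active = primary screen inhibition at 20 µM above a set limit, cut at about 50% in these data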;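 note: plate controls were DMSO with full reaction for no effect and wells lacking NADH for full effect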
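material = Clostridium kluyveri diaphorase enzyme | amount = 0.14 U/mL diaphorase, enzyme working solution | schedule = incubation 16 min, room temperature | detection = fluorescence of resorufin formed from resazurin, Ex 544/Em 590 nm | benchmarks = positive control minus NADH, DMSO neutral control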
Active calls of the source: *; . = no result shown. Cut-off read from the data, not from the text of the source, unless noted: active = inhibition above about 50%; inactive = the rest.

SMILES	DTT redox prof	G6PDH CS	Diaphorase act	Lmaj promast	PfG6PD inh	Diaphorase inh
CCN1CCN(c2cc(N3CCCC3)c(F)cc2[N+](=O)[O-])CC1	0	10	0.8	71*	-12	18
CC(=O)O[C@H]1CC[C@@]2(C)C(=CC(=O)C3C2CC[C@@]2(C)C3C[C@H](OC(C)=O)[C@@H]2OC(C)=O)C1 (some centres undefined)	.	.	.	.	4	.
COCCCn1c(N)c(C(=O)OC(C)COC)c2nc3ccccc3nc21 (centres undefined)	-3	6	1	45	0	4
O=[N+]([O-])c1cc(F)c(N2CCCC2)cc1Br	-1	-9	0.9	-9	-6	11
CS(=O)(=O)c1ccc(C2=C(CNC(=O)c3nccs3)[C@H]3CC[C@@H](C2)N3Cc2ccco2)cc1	.	.	.	.	-3	.
CCNc1nc(NC(C)(C)C)nc(SC)n1	.	.	.	.	1	.
CC(C)CCNC(=O)c1cc(C(=O)c2cc(Br)ccc2O)cn(CCC(C)C)c1=O	0	4	1	83*	0	4
CCOC(=O)C1(CCc2ccccc2)CCN(Cc2ccc(NC(C)=O)cc2)CC1	.	.	.	.	6	.
O=C(c1cc(C(=O)NCc2ccccc2)c(=O)n(Cc2ccccc2)c1)c1cc(Cl)ccc1O	0	-6	0.8	98*	-24	19
CCc1ccc(N2C(=O)NC(=O)/C(=C\C=C\c3ccco3)C2=O)cc1	.	.	.	.	34	.
O=S(=O)(c1cccc(C(F)(F)F)c1)N1Cc2ccccc2-n2nncc2C1	.	.	.	.	13	.
CCN(CC)C(=O)c1ccc2c(c1)C1C=CCC1C(C(=O)O)N2 (centres undefined)	.	.	.	.	13	.
N/C(=N\N=C/c1ccc(-c2ccc(O)c(C(=O)O)c2)o1)N[N+](=O)[O-]	-9	3	0.4	-18	-10	57*
CCOC(=O)C1(CCc2ccccc2)CCN(Cc2ccc3c(c2)OCCO3)CC1	-1	18	0.8	84*	19	19
Cc1ccc(N2C(=O)CC(=O)NC2=O)cc1Cl	.	.	.	.	-16	.
CC(Cc1ccccc1Sc1ccccc1O)N(C)C (centres undefined)	2	10	0.8	100*	2	15
O=C1CC23c4ccccc4N4C(=O)CC5OCC=C6CN1C2CC6C5C43 (centres undefined)	.	.	.	.	0	.
CC(=O)N1Cc2cnnn2-c2ccccc2C1C#N (centres undefined)	.	.	.	.	17	.
CSc1ccccc1C(=O)C1CCCN(Cc2cccc(C)n2)C1 (centres undefined)	-1	10	0.6	23	-19	38
O=C(N/N=C1/CN2CCC1CC2)c1cc2ccccc2cc1O	2	8	0.7	92*	-8	29
Cc1ccc(N2C(=O)NC(=O)/C(=C/C=C/c3ccco3)C2=O)cc1	0	-5	0.9	83*	29	14
CN1CCN(Cc2ccc3ccccc3c2)CC1	.	.	.	.	-8	.
CCC(C)NC(=O)c1c(N)n(Cc2ccc3c(c2)OCO3)c2nc3ccccc3nc12 (centres undefined)	-1	27	0.7	65*	48	31
COc1ccc2[nH]c(C)c(CCNCc3cc(OC)c4c(c3)OCO4)c2c1	.	.	.	.	5	.
CC(C)c1ccc(N2C(=O)NC(=O)/C(=C/C=C/c3ccco3)C2=O)cc1	0	3	0.7	94*	11	31
O=C1NC(=S)NC(=O)C1=Cc1c(Cl)cccc1Cl	.	.	.	.	29	.
C[n+]1c(-c2ccccc2)cc(-c2ccc(Cl)cc2)cc1-c1ccccc1	1	-5	1	99*	6	2
CCNc1cc(N2CCNCC2)ccc1[N+](=O)[O-]	-2	9	1.1	7	.	-8
CC(=O)OCC12CC(OC(=O)CC(C)C)C(C)=CC1OC1C(O)C(OC(C)=O)C2(C)C12CO2 (centres undefined)	.	.	.	.	-13	.
O=c1c2ccccc2nc(/C=C/c2ccc([N+](=O)[O-])o2)n1-c1ccc(O)cc1	-1	1	0.9	99*	16	10
